We go through six compounds from ChEMBL document CHEMBL1914298, “Synthesis and inhibition study of monoamine oxidase, indoleamine 2,3-dioxygenase and tryptophan 2,3-dioxygenase by 3,8-substituted 5H-indeno[1,2-c]pyridazin-5-one derivatives” (Eur J Med Chem, 2011).

Data set [1] concerns the target T1, MAO-A (amine oxidase [flavin-containing] A) (Homo sapiens, UniProt P21397).
T1 sequence (P21397 whole entry): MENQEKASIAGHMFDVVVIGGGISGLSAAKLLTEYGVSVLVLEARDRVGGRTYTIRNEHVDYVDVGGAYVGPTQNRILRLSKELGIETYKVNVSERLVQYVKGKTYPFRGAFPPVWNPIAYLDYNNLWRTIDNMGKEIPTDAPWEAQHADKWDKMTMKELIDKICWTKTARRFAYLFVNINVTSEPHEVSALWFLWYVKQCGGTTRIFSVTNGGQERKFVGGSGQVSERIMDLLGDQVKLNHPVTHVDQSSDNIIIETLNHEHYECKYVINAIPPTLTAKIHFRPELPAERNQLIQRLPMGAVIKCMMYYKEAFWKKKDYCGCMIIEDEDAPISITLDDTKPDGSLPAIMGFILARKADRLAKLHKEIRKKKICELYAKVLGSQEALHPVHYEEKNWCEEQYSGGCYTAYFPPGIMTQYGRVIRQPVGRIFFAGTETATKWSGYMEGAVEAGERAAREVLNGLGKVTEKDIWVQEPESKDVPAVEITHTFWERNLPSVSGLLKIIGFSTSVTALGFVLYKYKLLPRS
The experiment in a line: (§1) Inhibition of human recombinant MAOA expressed in baculovirus-infected BTI insect cells at 10 uM after 1 hr by MAO-GLO two-step bioluminescence assay. In short, it runs like this: (§2)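 Recombinant human MAO-A or MAO-B from baculovirus-infected BTI insect cells; test compound at […], in triplicate in vitro; activity measured by luminescent method (Valley et al.); percent inhibition given as mean ± SD, n = 3.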

The target of data set [2] is T2, MAO-B (amine oxidase [flavin-containing] B) (Homo sapiens, UniProt P27338).
T2 sequence (P27338 whole entry): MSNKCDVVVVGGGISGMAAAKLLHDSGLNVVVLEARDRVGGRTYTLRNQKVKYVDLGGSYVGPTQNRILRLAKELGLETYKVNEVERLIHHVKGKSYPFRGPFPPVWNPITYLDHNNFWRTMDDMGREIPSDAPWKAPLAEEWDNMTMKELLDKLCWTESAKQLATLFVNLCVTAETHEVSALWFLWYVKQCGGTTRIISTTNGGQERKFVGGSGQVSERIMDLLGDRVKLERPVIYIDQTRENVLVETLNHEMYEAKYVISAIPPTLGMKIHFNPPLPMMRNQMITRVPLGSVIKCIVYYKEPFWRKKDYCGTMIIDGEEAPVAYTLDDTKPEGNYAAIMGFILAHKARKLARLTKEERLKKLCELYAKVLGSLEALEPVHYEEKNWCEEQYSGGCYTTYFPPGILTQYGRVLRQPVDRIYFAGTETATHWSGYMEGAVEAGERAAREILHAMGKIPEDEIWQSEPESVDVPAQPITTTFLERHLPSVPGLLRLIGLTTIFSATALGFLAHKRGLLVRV
Briefly: Inhibition of human recombinant MAOB expressed in baculovirus-infected BTI insect cells at 10 uM after 1 hr by MAO-GLO two-step bioluminescence assay. The procedure, abridged:
as §2

The target in data set [3] is Indoleamine 2,3-dioxygenase 1 (Homo sapiens) (UniProt P14902). The experiment in a line: Inhibition of human IDO using L-tryptophan as substrate at 25 uM by colorimetric method. In short, it runs like this:
(§3)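 Human IDO activity read colourimetrically, rmTDO activity read fluorometrically; compounds tested in vitro at […]; percent inhibition as mean ± SD, n = 3.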

Data set [4] concerns the target T3, Tryptophan 2,3-dioxygenase (Ralstonia metallidurans (strain CH34 / ATCC 43123 / DSM 2839)) (UniProt Q1LK00).
T3 sequence (whole entry): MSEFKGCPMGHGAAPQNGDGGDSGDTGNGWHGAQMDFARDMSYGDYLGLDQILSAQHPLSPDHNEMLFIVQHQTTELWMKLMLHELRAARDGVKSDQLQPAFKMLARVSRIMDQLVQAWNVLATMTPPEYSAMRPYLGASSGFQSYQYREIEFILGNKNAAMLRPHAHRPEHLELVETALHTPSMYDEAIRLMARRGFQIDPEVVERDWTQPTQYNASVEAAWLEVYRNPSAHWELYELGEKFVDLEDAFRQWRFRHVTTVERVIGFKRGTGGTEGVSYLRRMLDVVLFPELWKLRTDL
The experiment in a line: Inhibition of Ralstonia metallidurans TDO using L-tryptophan as substrate at 25 uM by fluorimetric method. The following applies: Cupriavidus metallidurans. The procedure, abridged: as §3

The target in data set [5] is T4, Amine oxidase [flavin-containing] A (Homo sapiens, UniProt P21397).
T4 sequence (P21397 whole entry): T1 sequence (P21397 whole entry)
The data set is described as §1. The settings on record: 1 h, 10 µM. In short, it runs like this:
as §2

The target in data set [6] is T5, Amine oxidase [flavin-containing] B (Homo sapiens, UniProt P27338).
T5 sequence (P27338 whole entry): T2 sequence (P27338 whole entry)
Briefly: Inhibition of human recombinant MAOB expressed in baculovirus-infected BTI insect cells after 1 hr by Cheng-Prusoff equation analysis.

Data set [7] deals with T5, Amine oxidase [flavin-containing] B. Briefly: Inhibition of human recombinant MAOB expressed in baculovirus-infected BTI insect cells by Lineweaver-Burk plot analysis.

Calls of active or inactive are those of the source. The calls are words filed in the database; no cut-off is given here.

Sequence of Indoleamine 2,3-dioxygenase 1 (Homo sapiens) (P14902 whole entry, looked up): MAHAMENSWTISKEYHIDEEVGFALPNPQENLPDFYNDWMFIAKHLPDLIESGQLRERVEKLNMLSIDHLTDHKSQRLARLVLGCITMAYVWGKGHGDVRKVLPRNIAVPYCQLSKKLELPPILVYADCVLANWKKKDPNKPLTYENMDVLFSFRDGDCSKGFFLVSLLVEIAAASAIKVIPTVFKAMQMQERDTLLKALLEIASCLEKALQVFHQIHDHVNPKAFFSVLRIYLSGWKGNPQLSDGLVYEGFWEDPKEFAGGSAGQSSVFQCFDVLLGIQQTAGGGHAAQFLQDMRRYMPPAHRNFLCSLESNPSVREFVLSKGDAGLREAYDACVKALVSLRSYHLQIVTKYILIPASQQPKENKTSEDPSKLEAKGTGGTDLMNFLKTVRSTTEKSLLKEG

What is called inhibition is the percentage by which the read-out fell short of the control. For the compound `O=C1c2ccc(OCc3ccccc3)cc2-c2nnc(-c3cccc(C(F)(F)F)c3)cc21`, the results for the inhibition at 1 h, 10 µM in data set [1] and in data set [2] were 10% and 7%, respectively. The compound also showed an inhibition in data set [3] of 17%. Besides, the inhibition result in data set [4] is “inactive”.

`Cc1cc2c(nn1)-c1cc(OCCCC(F)(F)F)ccc1C2=O`: the “inhibition (INH)” value in data set [5] is listed as “Not Active”. Moreover, the inhibition at 1 h, 10 µM in data set [2] came out at 92%. Moreover, the inhibition in data set [3] was 19%; in data set [4], 31%.

By Ki is commonly meant the dissociation constant of the complex between target and ligand, obtained from inhibition or displacement. `Cc1cccc(COc2ccc3c(c2)-c2nnc(C)cc2C3=O)c1`: the inhibition at 1 h, 10 µM in data set [1] is 17%; in data set [2] it was 90%. Further, the inhibition in data set [3] came to 14%; in data set [4], 66%. Further, in data set [6], the Ki was 480 nM.

For `COc1ccc2c(c1)-c1nnc(-c3cccc(C(F)(F)F)c3)cc1C2=O`, in data set [5], the “inhibition (INH)” value is “Not Active”. Further, in data set [2], the inhibition at 1 h, 10 µM was 36%. In addition, in data set [3], the inhibition result was “inactive”. The compound also displayed an inhibition in data set [4] of 18%.

Turning to `O=C1c2ccc(OCCCC(F)(F)F)cc2-c2nnc(-c3cccc(C(F)(F)F)c3)cc21`, the “inhibition (INH)” value in data set [5] was “Not Active”. Besides, in data set [2], the inhibition at 1 h, 10 µM stood at 57%. Moreover, in data set [3], the inhibition entry is “inactive”. Moreover, the inhibition in data set [4] came out at 20%.

As for `Cc1cc2c(nn1)-c1cc(OCc3cccc(Cl)c3)ccc1C2=O`, the inhibition at 1 h, 10 µM in data set [1] stood at 15%; in data set [2], 93%. For the same compound, the inhibition in data set [3] is 25%; in data set [4], 19%. The results for the Ki in data set [7] and in data set [6] were 110 nM and 160 nM, respectively.
